Results from ChEMBL document CHEMBL4011623, “Development of 1-((1,4-trans)-4-Aryloxycyclohexyl)-3-arylurea Activators of Heme-Regulated Inhibitor as Selective Activators of the Eukaryotic Initiation Factor 2 Alpha (eIF2α) Phosphorylation Arm of the Integrated Endoplasmic Reticulum Stress Response” (J Med Chem, 2017).
Activity calls are given as the source filed them. The calls are words filed in the database; no cut-off is given here.

What was measured:
[1] = Effect on beta actin protein expression in human CRL2813 cells at 5 uM after 8 hrs by Western blot analysis; type: ADME, cell-based; settings: crl2813, 8 h
Summary of the method: (§1)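 CRL-2813 cells at 70% confluence in serum-containing, antibiotic-free medium; treated at 5 μM for 8 h. Lysed in M-PER on ice for 30 min, equal protein by BCA, SDS-PAGE and immunoblot for CHOP, cyclin D1 and β-actin. Blots representative of three independent experiments.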

[2] = biological target: Eukaryotic translation initiation factor 2-alpha kinase 1 (Mus musculus) (UniProt Q9Z2R9); test: Activation of HRI in mouse KLN cells transfected with 5'UTR of ATF-4 mRNA fused firefly luciferase mRNA and 5'UTR lacking uORF fused renila luciferase mRNA assessed as increase in eIF2alpha phosphorylation by measuring ratio of firefly luciferase to renila luciferase after 16 hrs; type: cell-based
Chain of Eukaryotic translation initiation factor 2-alpha kinase 1 (Mus musculus) (Q9Z2R9 whole entry, the tested form may be a part): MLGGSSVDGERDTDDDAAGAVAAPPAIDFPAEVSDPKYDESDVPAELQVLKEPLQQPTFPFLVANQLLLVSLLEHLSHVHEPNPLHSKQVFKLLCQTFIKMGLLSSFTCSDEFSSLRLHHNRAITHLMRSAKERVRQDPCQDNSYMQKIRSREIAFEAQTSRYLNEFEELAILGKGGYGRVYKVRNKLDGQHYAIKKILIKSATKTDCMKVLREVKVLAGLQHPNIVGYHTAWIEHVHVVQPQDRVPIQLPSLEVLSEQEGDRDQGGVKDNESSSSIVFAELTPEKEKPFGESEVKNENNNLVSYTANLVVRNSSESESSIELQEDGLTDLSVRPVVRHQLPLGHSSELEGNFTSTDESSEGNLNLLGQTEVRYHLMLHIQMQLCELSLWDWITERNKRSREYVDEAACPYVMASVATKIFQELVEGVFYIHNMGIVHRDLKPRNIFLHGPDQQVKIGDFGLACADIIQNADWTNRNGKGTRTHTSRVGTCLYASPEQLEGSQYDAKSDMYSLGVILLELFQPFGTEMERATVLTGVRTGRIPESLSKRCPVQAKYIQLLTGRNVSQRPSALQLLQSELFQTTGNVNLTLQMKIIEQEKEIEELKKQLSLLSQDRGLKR

Mus musculus [3] = test: Toxicity in NU008 nude mouse xenografted with human CRL2813 cells assessed as body weight change at 37.5 mg/kg, ip qd administered for 4 days followed by 4 days off and 3 days on for total 28 days; type: organism-based; settings: in vivo
Summary of the method: (§2)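 Male nude mice injected s.c. with CRL-2813 cells; once tumors reached 100–150 mm3, randomized into groups of nine. Given i.p. q.d. at 150 or 37.5 mg/kg (4 days on, 4 off, 3 on; 28 days total) in NMP/Cremophor EL/water at 1 μl/g. Vehicle controls received the mixture alone. Body weight measured twice weekly; tumors by caliper weekly. Mean ± SEM.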

Mus musculus [4] = test: Nephrotoxicity in NU008 nude mouse xenografted with human CRL2813 cells at 150 mg/kg, ip qd administered for 4 days followed by 4 days off and 3 days on for total 28 days; type: toxicity, organism-based; settings: in vivo
Summary of the method: (§3)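 Xenograft-bearing nude mice dosed i.p. on the 28-day intermittent schedule (150 or 37.5 mg/kg in NMP/Cremophor EL/water). Euthanized at the end of treatment; organs harvested, fixed and examined histopathologically.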

[5] = biological target: Eukaryotic translation initiation factor 2-alpha kinase 1 (Homo sapiens) (UniProt Q9BQI3); test: Activation of HRI in human CRL2813 cells assessed as increase in CHOP protein expression at 5 uM after 8 hrs by Western blot analysis; type: cell-based; summary of the method: as §1
Chain of Eukaryotic translation initiation factor 2-alpha kinase 1 (Homo sapiens) (Q9BQI3 whole entry): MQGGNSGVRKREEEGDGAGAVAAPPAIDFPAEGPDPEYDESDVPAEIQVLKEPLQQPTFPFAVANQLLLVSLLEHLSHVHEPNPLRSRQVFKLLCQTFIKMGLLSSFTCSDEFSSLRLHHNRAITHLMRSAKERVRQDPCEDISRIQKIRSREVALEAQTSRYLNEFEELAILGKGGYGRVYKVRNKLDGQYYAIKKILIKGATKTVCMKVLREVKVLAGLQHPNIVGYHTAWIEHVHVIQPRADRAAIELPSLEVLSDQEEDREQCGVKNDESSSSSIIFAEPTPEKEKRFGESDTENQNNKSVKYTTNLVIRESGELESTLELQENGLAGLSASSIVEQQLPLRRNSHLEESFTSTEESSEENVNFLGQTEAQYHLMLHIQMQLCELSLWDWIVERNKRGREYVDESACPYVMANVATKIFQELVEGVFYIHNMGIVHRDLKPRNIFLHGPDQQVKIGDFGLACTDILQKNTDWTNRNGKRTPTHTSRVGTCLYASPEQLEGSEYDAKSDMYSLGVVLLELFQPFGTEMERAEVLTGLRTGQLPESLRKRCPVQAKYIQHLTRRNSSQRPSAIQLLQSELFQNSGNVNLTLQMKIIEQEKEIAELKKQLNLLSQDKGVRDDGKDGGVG

[6] = Antitumor activity against human CRL2813 cells xenografted in NU008 nude mouse assessed as tumor growth inhibition at 37.5 mg/kg, ip qd administered for 4 days followed by 4 days off and 3 days on for total 28 days relative to control; type: functional; settings: read-out: TGI; summary of the method: as §2
[7] = Antiproliferative activity against human CRL2813 cells after 5 days by sulforhodamine B assay; type: functional, cell-based; settings: CRL2813, 120 h
Summary of the method: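 CRL-2813 melanoma cells grown 5 days with 0.5–20 μM compound, then fixed in cold 10% TCA and stained with sulforhodamine B. Bound dye measured. Growth % = 100×(T−T0)/(C−T0), with T0 at time zero. IC50 is the concentration giving 50% growth inhibition.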

[8] = Tmax in NU008 nude mouse xenografted with human CRL2813 cells at 40 mg/kg, ip by LC-MS analysis; type: ADME, organism-based; settings: in vivo
Summary of the method: (§4)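 Single i.p. dose of 40 mg/kg. Blood sampled before and at 0.5, 1, 2, 4, 6, 24, 48 and 72 h, mixed with 0.1% EDTA. Whole-blood levels quantified by LC-MS/MS (C18 column at 45 °C) against a standard curve. At least three mice per time point, mean ± SEM.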

[9] = biological target: Eukaryotic translation initiation factor 2-alpha kinase 1 (Homo sapiens) (UniProt Q9BQI3); test: Activation of HRI in human CRL2813 cells assessed as increase in eIF2alpha phosphorylation at 5 uM after 2 hrs by Western blot analysis; type: cell-based
Summary of the method: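 Adherent CRL-2813 melanoma cells exposed to 5 μM for 2 h. Lysates immunoblotted with anti-phosphoserine-51 eIF2α and anti-total eIF2α antibodies after BCA normalization and SDS-PAGE. Gels representative of three independent experiments.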

[10] = Apparent half life in NU008 nude mouse xenografted with human CRL2813 cells at 40 mg/kg, ip by LC-MS analysis; type: ADME, organism-based; settings: in vivo, read-out: t1/2(app) (converted); summary of the method: as §4
Mus musculus [11] = test: Neurotoxicity in NU008 nude mouse xenografted with human CRL2813 cells at 150 mg/kg, ip qd administered for 4 days followed by 4 days off and 3 days on for total 28 days; type: toxicity, organism-based; settings: in vivo; summary of the method: as §3
[12] = biological target: Eukaryotic translation initiation factor 2-alpha kinase 1 (Homo sapiens) (UniProt Q9BQI3); test: Activation of HRI in human CRL2813cells assessed as decrease in cyclin D1 protein expression at 5 uM after 8 hrs by Western blot analysis; summary of the method: as §1
Mus musculus [13] = test: Induction of eIF2alpha phosphorylation in tumor of NU008 nude mouse xenografted with human CRL2813 cells at 37.5 to 150 mg/kg, ip qd administered for 3 days by Western blot analysis; type: functional, organism-based
Summary of the method: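 Mice bearing ~200 mm3 CRL-2813 xenografts injected on three consecutive days with vehicle or the same doses used in the efficacy study. Tumors excised, lysed and immunoblotted for phosphorylated and total eIF2α.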

CRL2813 = test: Antitumor activity against human CRL2813 cells xenografted in ip dosed NU008 nude mouse assessed as tumor growth inhibition administered qd for 4 days followed by 4 days off and 3 days on for total 28 days; type: functional, organism-based; summary of the method: as §2
Mus musculus [14] = test: Toxicity in NU008 nude mouse xenografted with human CRL2813 cells assessed as histopathologic change in spleen at 150 mg/kg, ip qd administered for 4 days followed by 4 days off and 3 days on for total 28 days; type: organism-based; settings: in vivo; summary of the method: as §3
[15] = Antitumor activity against human CRL2813 cells xenografted in NU008 nude mouse assessed as tumor growth inhibition at 150 mg/kg, ip qd administered for 4 days followed by 4 days off and 3 days on for total 28 days relative to control; type: functional; settings: read-out: TGI; summary of the method: as §2
[16] = biological target: Eukaryotic translation initiation factor 2-alpha kinase 1 (Mus musculus) (UniProt Q9Z2R9); test: Activation of HRI in mouse KLN cells transfected with 5'UTR of ATF-4 mRNA fused firefly luciferase mRNA and 5'UTR lacking uORF fused renila luciferase mRNA assessed as increase in eIF2alpha phosphorylation by measuring ratio of firefly luciferase to renila luciferase at 5 uM after 16 hrs; type: cell-based
[17] = biological target: Eukaryotic translation initiation factor 2-alpha kinase 1 (Mus musculus) (UniProt Q9Z2R9); test: Activation of HRI in mouse KLN cells transfected with 5'UTR of ATF-4 mRNA fused firefly luciferase mRNA and 5'UTR lacking uORF fused renila luciferase mRNA assessed as increase in eIF2alpha phosphorylation by measuring ratio of firefly luciferase to renila luciferase at 1.25 uM after 16 hrs; type: cell-based
Mus musculus [18] = test: Cardiotoxicity in NU008 nude mouse xenografted with human CRL2813 cells at 150 mg/kg, ip qd administered for 4 days followed by 4 days off and 3 days on for total 28 days; type: toxicity, organism-based; settings: in vivo; summary of the method: as §3
Mus musculus [19] = test: Toxicity in NU008 nude mouse xenografted with human CRL2813 cells assessed as histopathologic change in bone marrow at 150 mg/kg, ip qd administered for 4 days followed by 4 days off and 3 days on for total 28 days; type: organism-based; settings: in vivo; summary of the method: as §3
Mus musculus [20] = test: Hepatotoxicity in NU008 nude mouse xenografted with human CRL2813 cells at 150 mg/kg, ip qd administered for 4 days followed by 4 days off and 3 days on for total 28 days; type: toxicity, organism-based; settings: in vivo; summary of the method: as §3
[21] = biological target: Eukaryotic translation initiation factor 2-alpha kinase 1 (Homo sapiens) (UniProt Q9BQI3); test: Activation of HRI in human CRL2813 cells assessed as induction of CHOP mRNA level at 5 uM by real-time PCR relative to 18S RNA; type: cell-based
Summary of the method: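 Fold induction of CHOP mRNA in cells treated at 5 μM, normalized to 18S RNA and expressed relative to DMSO (set to 1). Triplicate samples, three independent experiments, mean ± SEM.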

Mus musculus [22] = test: Toxicity in NU008 nude mouse xenografted with human CRL2813 cells assessed as body weight change at 150 mg/kg, ip qd administered for 4 days followed by 4 days off and 3 days on for total 28 days; type: organism-based; settings: in vivo; summary of the method: as §2

Activity [2]: Dose-dependent effect
Activity [5]: Active
Tmax [8]: 6 to 24 h
Activity [9]: Active
half-life [10]: 40 h
Activity [12]: Active
Ratio [16]: 13.2
Ratio [17]: 5.65
fold change (FC) [21]: 9.87
SMILES: N#Cc1cc(NC(=O)N[C@H]2CC[C@H](Oc3ccc(C(F)(F)F)cc3)CC2)cc(C(F)(F)F)c1
Activity [1]: Non-Toxic
Activity (Mus musculus [3]): < 10%
Activity (Mus musculus [4]): Non-Toxic
inhibition in vivo at 37.5 mg/kg [6]: 50%
IC50 [7]: 250 nM
Activity (Mus musculus [11]): Non-Toxic
Activity (Mus musculus [13]): Active
TGI (CRL2813): Dose-dependent effect
Activity (Mus musculus [14]): Non-Toxic
inhibition in vivo at 150 mg/kg [15]: 90%
Activity (Mus musculus [18]): Non-Toxic
Activity (Mus musculus [19]): Non-Toxic
Activity (Mus musculus [20]): Non-Toxic
Activity (Mus musculus [22]): < 10%
